Screening results deposited in PubChem BioAssay by The Scripps Research Institute Molecular Screening Center.
ABHD4 inh: inhibitors of mouse ABHD4. AID 720543. Q8VD66. hit rate 0.54% among 370,000. purified mABHD4, FP-Rh probe fluorescence polarization. inhibition, % at 8.92 µM;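 active means inhibition exceeding the mean over every tested compound plus 3 SD, cut at about 30% in these data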;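 further: 0% = plate median of compound wells and 100% = S159A mutant with DMSO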
Target sequence (Q8VD66 whole entry, looked up): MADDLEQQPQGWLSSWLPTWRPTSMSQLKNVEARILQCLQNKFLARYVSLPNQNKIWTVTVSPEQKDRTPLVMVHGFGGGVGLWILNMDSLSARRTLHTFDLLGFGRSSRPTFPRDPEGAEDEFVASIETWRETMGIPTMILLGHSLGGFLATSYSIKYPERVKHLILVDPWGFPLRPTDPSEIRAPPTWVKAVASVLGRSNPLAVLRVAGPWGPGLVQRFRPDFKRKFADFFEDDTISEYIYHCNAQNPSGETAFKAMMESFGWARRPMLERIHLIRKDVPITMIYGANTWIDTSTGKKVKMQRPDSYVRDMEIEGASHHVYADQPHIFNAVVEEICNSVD
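System: mouse ABHD4 enzyme, wild type / Medium: HEPES pH 7.0, NaCl, Pluronic buffer / Reagent: FP-Rh activity-based fluorescent probe / Control set: S159A mutant high control, sample median low control / Detection: fluorescence polarization with parallel and perpendicular emission, 525/598 nm / Schedule: 45 min + 60 min at 25 °C / Compound dosing: 8.92 µM, single dose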
RBBP9 inhibitor: inhibitors of human serine hydrolase RBBP9; recombinant RBBP9, FP-Rh probe fluorescence polarization; hit rate 0.2% among 220,000; AID 1515; O75884; inhibition, % at 7.94 µM;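 active means inhibition above the campaign mean of all tested compounds plus 3 SD, cut at about 14% in these data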;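 further: plate controls were DMSO wells with RBBP9 for no effect and wells lacking RBBP9 protein for full effect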
Target sequence (O75884 whole entry, looked up): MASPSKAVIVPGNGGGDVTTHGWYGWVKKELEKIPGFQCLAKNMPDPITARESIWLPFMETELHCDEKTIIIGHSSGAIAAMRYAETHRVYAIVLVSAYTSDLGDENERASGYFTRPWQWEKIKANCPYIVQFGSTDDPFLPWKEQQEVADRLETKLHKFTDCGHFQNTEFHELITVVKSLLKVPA
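Assay system: recombinant human RBBP9; Reagent: Serine-hydrolase probe FP-Rh, 375 nM pre-mixing; Doses: 7.94 µM single dose, 0.794% DMSO; Incubation: 30 min then 45 min, 25 °C; Detection: fluorescence polarization (mP), excitation 525 nm, emission 598 nm; Evaluation: percent inhibition from mP, scaled between DMSO and no-protein wells.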
HTRA1 inhibitor: blocks human HTRA1 serine peptidase. hit rate 0.5% among 340,000. inhibition, % at 5.96 µM. recombinant HTRA1, FP-rhodamine activity-based probe, fluorescence polarization. AID 504803; in the data active means inhibition above about 36%;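 further: 0% = enzyme with DMSO and 100% = wells lacking enzyme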
SIAE primary: blocks human sialic acid acetylesterase; Q9HAT2; SIAE FP-Rh probe binding, fluorescence polarization; inhibition, % at 9.66 µM; hit rate 0.69% among 370,000; AID 1053197;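 active means inhibition above a cutoff: mean of compounds within the control limits plus 3 SD of those, cut at about 17% in these data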;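 further: 0% = plate median of compound wells and 100% = probe without SIAE protein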
Numbers without * were called inactive; . = not tested or not shown; ! = not confirmed by another sample. Sampled rows, rich in hits. Any-hit rate of the full collection: about 1.4%.

SMILES	ABHD4 inh	RBBP9 inhibitor	HTRA1 inhibitor	SIAE primary
Cc1cccc(NC(=S)N/N=C/c2cccc(O)c2)c1C	-9	-6	-1	6
CC1CCN(C(=O)COc2cccc3c2CCN(Cc2ccccc2)C3=O)CC1	1	5	-9	17*
COc1ccc(C2=Nc3ccccc3N(C(=O)c3ccc(C(F)(F)F)cc3)C2C(=O)Nc2ccc3c(c2)OCCO3)cc1 (configuration not stated)	-16	.	.	-7
Cc1ccc(Oc2coc3cc(OC(=O)c4cccs4)ccc3c2=O)cc1	-10	-7	70*	-9
COC(=O)c1ccc(C2Nc3ccc(/C(C)=N/NC(=O)C(OC)c4ccccc4)cc3C3C=CCC32)cc1 (configuration not stated)	14	1	21	22*
Cc1ccc(C(=O)OCC(=O)Nc2ccccc2N2CCOCC2)cc1	1	-3	-7	18*
Cc1ccc(C2(C)NC(=O)N(CC(=O)NCCN3C(=O)S/C(=C\c4cccnc4)C3=O)C2=O)cc1 (configuration not stated)	1	.	9	2
Cc1cccc(Oc2coc3cc(OC(=O)c4cccs4)ccc3c2=O)c1	-11	-9	69*	-14
Nc1ccccc1Sc1nc2ccccc2[nH]1	2	5	-7	18*
CN(CC(=O)Nc1ccccc1C(=O)NC1CC1)Cc1cccs1	1	.	1	-1
COc1cccc(C(=O)NCCn2ccc3ccccc32)c1	-9	0	0	2
O=C(Nc1ccc(Cl)cc1)Nc1ccc2c(c1)N1CCN=C1S2	5	-7	10	19*
O=c1c2ccccc2sn1-c1cc(S(=O)(=O)N2CCOCC2)ccc1N1CCOCC1	10	45*	-5	0
Cc1ccc(NC2=C/C(=N/S(=O)(=O)c3cccs3)c3ccccc3C2=O)cc1C	7	-3	3	7
CC1(C(=O)NS(=O)(=O)C2CC2)CCCN(C(=O)Cc2ccc(F)cc2)C1 (configuration not stated)	6	.	.	4
Cc1[nH]c2ccccc2c1/C=N/NC(=O)c1cccc(S(=O)(=O)Nc2cccc(C(F)(F)F)c2)c1	-21	9	31	19*
Cc1cc(O)c2c(c1O)C(=O)[C@]13C(=C2O)C(=O)[C@@H]2[C@@H](O)[C@H]1[C@@H]1[C@H](O)[C@H]3C(=O)C3=C(O)c4c(O)cc(C)c(O)c4C(=O)[C@]312	.	.	41*	.
O=C1C(NS(=O)(=O)c2ccc(Br)cc2)=C(N2CCCCC2)C(=O)c2ccccc21	13	.	15	6
CCC(=O)OC1(C)C(=O)C=C2C=C(c3ccsc3)OC=C2C1=O (configuration not stated)	.	.	48*	.
O=C1CCC2CN3CCc4c([nH]c5ccccc45)C3CC2C1 (configuration not stated)	3	.	14	5
CCN(CC)c1ccc(/C=N/NC(=O)CCC(=O)NCc2ccccc2)c(O)c1	14	1	20	8
Cc1nc2sccn2c1P(c1c(C)nc2sccn12)c1c(C)nc2sccn12	-12	-12	2	17*
Clc1ccc(-c2cc(-c3nnc4sc(Cc5cccs5)nn34)[nH]n2)cc1	-44	.	.	-14
O=C(c1ccc(OCCN2CCCCC2)cc1)c1c(-c2ccc(O)cc2)sc2cc(O)ccc12	14	.	7	27*!
C[C@H]1COc2cc(Br)ccc2S(=O)(=O)N1Cc1cn(Cc2ccc(Br)cc2)nn1	0	.	.	-5
SMILES	ABHD4 inh	RBBP9 inhibitor	HTRA1 inhibitor	SIAE primary
Oc1ccc(Cc2ccccc2)c2cccnc12	19	.	.	10
CCOc1cc(CNc2ccc(O)cc2)cc(Br)c1OCc1ccccc1F	.	3	44*	.
O=C(CSc1nnc(-c2ccc(Cl)cc2)n1Cc1ccco1)Nc1cccc2ccccc12	0	.	.	-5
Cc1ccc(NC(=O)CCn2c(=O)[nH]c3ccsc3c2=O)cc1F	-3	.	9	1
Nc1cc(Cl)nc(N/N=C/c2ccccc2[N+](=O)[O-])n1	2	-13	3	18*
CCOC(=O)Cc1c(Sc2ccccc2)c2cc(C)ccc2n1C	2	2	-9	-1
COc1ccc(-c2cc(-c3nc4ccccn4c3NCc3ccccc3)ccc2OC)cc1	17	.	-2	21*
CC(=O)c1ccc2c(c1)C1C=CCC1C(c1ccncc1)N2 (configuration not stated)	21	0	15	8
COc1ccc(S(=O)(=O)Nc2ccc3c(c2)C(=O)N([C@H](C)CO)C[C@H](C)[C@@H](CN(C)C(=O)Nc2ccc(C(F)(F)F)cc2)OCCCC[C@H](C)O3)cc1	-40	.	-72	-26
CCCCn1c(=O)[nH]c2nc3cc(NC(C)=O)ccc3nc2c1=O	2	4	-3	0
O=C(NCc1ccccc1)[C@@H]1CCCN1C(=O)[C@@H](NS(=O)(=O)c1ccc(F)cc1F)c1ccccc1	-6	.	.	3
Cc1ccc(OCC(=O)OCC(=O)NC2CCS(=O)(=O)C2)cc1C (configuration not stated)	-5	.	6	-4
COC1=CC(=O)C(C2CC(=O)c3c(O)cc(O)cc3O2)=CC1=O (configuration not stated)	49*	.	18	11
Nc1sc2c(c1C(=O)NC1CCS(=O)(=O)C1)CCCC2 (configuration not stated)	21	0	5	22*
C=CCNc1nc(NCCOC)c2sc(-c3ccccc3)cc2n1	3	.	.	-6
O=C(O)CC(C(=O)O)N1C(=O)/C(=C/c2ccc(-c3nc4ccccc4s3)o2)SC1=S (configuration not stated)	38*	-1	15	4
O=C(CN1C(=O)C2(OCCCO2)c2ccccc21)NCc1ccc2ccccc2c1	4	.	.	-5
O=C1c2ccccc2C(=O)c2c(NCCCN(CCO)CCO)cccc21	-2	0	.	-3
CN(CCO)c1ccc(C=NNc2ccc([N+](=O)[O-])cc2S(=O)(=O)Nc2ccccc2C(=O)O)cc1	46*	.	.	3
Cc1ccccc1C(=O)N1CCC(C(=O)Nc2cccc(F)c2)CC1	-5	-5	0	26*
O=S(=O)(Nc1cc2nc3ccccc3nc2n1Cc1ccccc1)c1ccc(Cl)cc1	8	-3	29	30*
Cc1ccc(-c2[nH]c3cc(C(=O)NCCCn4ccnc4)ccc3c(=O)c2O)cc1	13	.	29	18*
CCC(CO)Nc1cccc2c1S(=O)(=O)N(Cc1cn(Cc3ccc(F)cc3)nn1)Cc1ccccc1O2 (configuration not stated)	-6	.	.	0
CC(=O)OCCn1c2nc(=O)[nH]c(=O)c-2nc2cc(C)c(C)cc21	24	0	12	20*
CN1CCc2cc3c(c4c2[C@H]1[C@H](O)c1ccccc1-4)OCO3	46*	-3	17	12
O=C(Nc1ccc2c(c1)OCO2)c1cc2ncc(Br)cn2n1	-1	-3	14	68*
COC1=Nc2ccccc2/C=C\c2ccccc21	-4	.	-1	1
Nc1ncnc2c1ncn2[C@@H]1O[C@H](C(=O)NCc2ccc(OC(F)(F)F)cc2)[C@@H](O)[C@H]1O	2	.	.	10
C[C@@H]1C[C@H](O)CCCCCC(=O)Cc2cc(O)cc(O)c2C(=O)O1	-3	.	.	2
Cc1nnc(SCC(=O)c2ccc(Cl)cc2)n(N)c1=O	2	18*	5	-4
